Data on 9 molecules can be found in ChEMBL document CHEMBL3259624, “Netamines H-N, tricyclic alkaloids from the marine sponge Biemna laboutei and their antimalarial activity” (J Nat Prod, 2014).

Assay [1] concerns KB. The assay is described as follows: Cytotoxicity against human KB cells at 1 uM after 72 hrs. Type of assay: functional, cell-based. Summed up: (§1)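 KB cells exposed to compounds for 72 h, with DMSO-only cells as control. Proliferation was read with CellTiter 96 Aqueous One reagent and expressed as % inhibition of proliferation relative to the DMSO control, as mean ± SE of triplicate.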

Another assay relates to Plasmodium falciparum. The assay is described as follows: Antiplasmodial activity against Plasmodium falciparum by LDH assay. Type of assay: functional, organism-based.
For assay [2], the system named is KB. Briefly: Cytotoxicity against human KB cells after 72 hrs. Type of assay: functional, cell-based. An outline of the steps:
as §1

Active and inactive are the calls of the source. The rule behind the calls is not given here.

On to `CCC/C=C\C[C@H]1c2nc(N)nc3c2[C@@H](CC3)C[C@H]1CCC`, for which the result in the assay with KB [1] was inactive.
`CCC/C=C\C[C@@H]1c2nc(N)nc3c2[C@@H](CC3)C[C@H]1C`: in the assay on KB [1], the outcome was inactive.
Still for that read-out and setting: the value for `CCC/C=C\C[C@@H]1c2nc(N)nc3c2[C@@H](CC3)C[C@H]1CCC` (relative stereo) was “inactive”.
The same measure, in the same setting: as for `CCCC[C@@H]1c2nc(N)nc3c2[C@@H](CC3)C[C@H]1CCC`, the entry is “inactive”.
The IC50 is the midpoint of a concentration-inhibition curve. The low end stands for higher potency, the high end for lower potency. On to `CCC/C=C\C[C@H]1c2nc(N)nc3c2[C@@H](CC3)C[C@H]1C`, for which, in the assay on Plasmodium falciparum, half-maximal inhibition (IC50) was put at 20.7 µM. Besides, in the assay on KB [1], the result was inactive.
As to `CCCCCCC1=C2N=C(N)N[C@H]3CC[C@@H](C[C@H]1CCC)[C@@H]23`, the outcome with KB [1] was inactive.
The molecule `CCC/C=C\CC1=C2N=C(N)N[C@H]3CC[C@@H](C[C@H]1C)[C@@H]23` (relative stereo) came in with an IC50 with KB [2] of 1000 nM.
For `CC/C=C/C1=C2N=C(N)N[C@H]3CC[C@@H](C[C@@H]1C)[C@@H]23`, the result in the assay on KB [1] was inactive.
The molecule `CCC[C@@H]1C[C@@H]2CC[C@@H]3NC(N)=NC(=C1CC)[C@H]23` (relative stereo) gave an IC50 in the assay with Plasmodium falciparum of 2.4 µM. For the same molecule, the outcome in the assay on KB [1] was inactive.
